Results reported in ChEMBL document CHEMBL5376013, “Design, synthesis and biological evaluation of novel morpholinopyrimidine-5-carbonitrile derivatives as dual PI3K/mTOR inhibitors” (RSC Med Chem, 2024).

Assays:
Type in all cases: functional
Details in all cases: read-out: GI
MCF7 = assay: Antitumor activity against human MCF7 cells assessed as growth inhibition at 10 uM relative to control
Method in brief: (§1)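 After drug addition, plates were incubated 48 h at 37 °C under 5% CO2. Adherent cells were fixed with cold TCA (10% final, 60 min, 4 °C) and suspension cells with 16% final TCA. Staining used 0.4% SRB in 1% acetic acid, solubilized in 10 mM trizma, read at A515. Percent growth was calculated from time-zero, control and treated absorbances.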

NCI-H23 = assay: Antitumor activity against human NCI-H23 cells assessed as growth inhibition at 10 uM relative to control; method in brief: as §1
DU-145 = assay: Antitumor activity against human DU-145 cells assessed as growth inhibition at 10 uM relative to control; method in brief: as §1
MDA-MB-231 = assay: Antitumor activity against human MDA-MB-231 cells assessed as growth inhibition at 10 uM relative to control; method in brief: as §1
U-251 = assay: Antitumor activity against human U-251 cells assessed as growth inhibition at 10 uM relative to control
Method in brief: (§2)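 Drug exposure 48 h at 37 °C, 5% CO2. Adherent cells fixed with cold TCA (10% final), suspension cells with TCA (16% final). Stained with 0.4% SRB in 1% acetic acid, dissolved in 10 mM Tris, A515. Growth relative to time-zero and untreated control.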

CAKI-1 = assay: Antitumor activity against human CAKI-1 cells assessed as growth inhibition at 10 uM relative to control; method in brief: as §1
HCT-116 = assay: Antitumor activity against human HCT-116 cells assessed as growth inhibition at 10 uM relative to control; method in brief: as §1
BT-549 = assay: Antitumor activity against human BT-549 cells assessed as growth inhibition at 10 uM relative to control; method in brief: as §1
UACC-257 = assay: Antitumor activity against human UACC-257 cells assessed as growth inhibition at 10 uM relative to control; method in brief: as §2
UO-31 = assay: Antitumor activity against human UO-31 cells assessed as growth inhibition at 10 uM relative to control; method in brief: as §2
SF-268 = assay: Antitumor activity against human SF-268 cells assessed as growth inhibition at 10 uM relative to control; method in brief: as §1
PC-3 = assay: Antitumor activity against human PC-3 cells assessed as growth inhibition at 10 uM relative to control; method in brief: as §1
T47D = assay: Antitumor activity against human T47D cells assessed as growth inhibition at 10 uM relative to control; method in brief: as §2
HOP-62 = assay: Antitumor activity against human HOP-62 cells assessed as growth inhibition at 10 uM relative to control; method in brief: as §1
SK-MEL-2 = assay: Antitumor activity against human SK-MEL-2 cells assessed as growth inhibition at 10 uM relative to control; method in brief: as §1
SF-539 = assay: Antitumor activity against human SF-539 cells assessed as growth inhibition at 10 uM relative to control; method in brief: as §1
HT-29 = assay: Antitumor activity against human HT-29 cells assessed as growth inhibition at 10 uM relative to control; method in brief: as §1
LOX IMVI = assay: Antitumor activity against human LOX IMVI cells assessed as growth inhibition at 10 uM relative to control; method in brief: as §1
A549 = assay: Antitumor activity against human A549 cells assessed as growth inhibition at 10 uM relative to control; method in brief: as §1
786-0 = assay: Antitumor activity against human 786-0 cells assessed as growth inhibition at 10 uM relative to control; method in brief: as §1
SR = assay: Antitumor activity against human SR cells assessed as growth inhibition at 10 uM relative to control; method in brief: as §2
OVCAR-4 = assay: Antitumor activity against human OVCAR-4 cells assessed as growth inhibition at 10 uM relative to control; method in brief: as §1
CCRF-CEM = assay: Antitumor activity against human CCRF-CEM cells assessed as growth inhibition at 10 uM relative to control; method in brief: as §1
NCI-H522 = assay: Antitumor activity against human NCI-H522 cells assessed as growth inhibition at 10 uM relative to control; method in brief: as §1
ACHN = assay: Antitumor activity against human ACHN cells assessed as growth inhibition at 10 uM relative to control; method in brief: as §1
SN12C = assay: Antitumor activity against human SN12C cells assessed as growth inhibition at 10 uM relative to control; method in brief: as §2
RPMI-8226 = assay: Antitumor activity against human RPMI-8226 cells assessed as growth inhibition at 10 uM relative to control; method in brief: as §1
SK-OV-3 = assay: Antitumor activity against human SK-OV-3 cells assessed as growth inhibition at 10 uM relative to control; method in brief: as §2
MDA-MB-468 = assay: Antitumor activity against human MDA-MB-468 cells assessed as growth inhibition at 10 uM relative to control; method in brief: as §1
UACC-62 = assay: Antitumor activity against human UACC-62 cells assessed as growth inhibition at 10 uM relative to control; method in brief: as §2
SK-MEL-28 = assay: Antitumor activity against human SK-MEL-28 cells assessed as growth inhibition at 10 uM relative to control; method in brief: as §2
SK-MEL-5 = assay: Antitumor activity against human SK-MEL-5 cells assessed as growth inhibition at 10 uM relative to control; method in brief: as §2
HCT-15 = assay: Antitumor activity against human HCT-15 cells assessed as growth inhibition at 10 uM relative to control; method in brief: as §1
MOLT-4 = assay: Antitumor activity against human MOLT-4 cells assessed as growth inhibition at 10 uM relative to control; method in brief: as §1
SNB-75 = assay: Antitumor activity against human SNB-75 cells assessed as growth inhibition at 10 uM relative to control; method in brief: as §2
SW-620 = assay: Antitumor activity against human SW-620 cells assessed as growth inhibition at 10 uM relative to control; method in brief: as §2
SNB-19 = assay: Antitumor activity against human SNB-19 cells assessed as growth inhibition at 10 uM relative to control; method in brief: as §2
COLO 205 = assay: Antitumor activity against human COLO 205 cells assessed as growth inhibition at 10 uM relative to control; method in brief: as §1
Malme-3M = assay: Antitumor activity against human Malme-3M cells assessed as growth inhibition at 10 uM relative to control; method in brief: as §1
RXF 393 = assay: Antitumor activity against human RXF 393 cells assessed as growth inhibition at 10 uM relative to control; method in brief: as §1
KM12 = assay: Antitumor activity against human KM12 cells assessed as growth inhibition at 10 uM relative to control; method in brief: as §1
OVCAR-3 = assay: Antitumor activity against human OVCAR-3 cells assessed as growth inhibition at 10 uM relative to control; method in brief: as §1
HOP-92 = assay: Antitumor activity against human HOP-92 cells assessed as growth inhibition at 10 uM relative to control; method in brief: as §1
NCI/ADR-RES = assay: Antitumor activity against human NCI-ADR-RES cells assessed as growth inhibition at 10 uM relative to control; method in brief: as §1
NCI-H226 = assay: Antitumor activity against human NCI-H226 cells assessed as growth inhibition at 10 uM relative to control; method in brief: as §1
K562 = assay: Antitumor activity against human K562 cells assessed as growth inhibition at 10 uM relative to control; method in brief: as §1

CSc1nc(Cl)c(C#N)c(-c2ccc(Cl)cc2)n1
inhibition of growth at 10 µM (MCF7): 1%
inhibition of growth at 10 µM (NCI-H23): < 1%
inhibition of growth at 10 µM (DU-145): < 1%
inhibition of growth at 10 µM (MDA-MB-231): < 1%
inhibition of growth at 10 µM (U-251): < 1%
inhibition of growth at 10 µM (CAKI-1): < 1%
inhibition of growth at 10 µM (HCT-116): < 1%
inhibition of growth at 10 µM (BT-549): 11.2%
inhibition of growth at 10 µM (UACC-257): < 1%
inhibition of growth at 10 µM (UO-31): < 1%
inhibition of growth at 10 µM (SF-268): < 1%
inhibition of growth at 10 µM (PC-3): < 1%
inhibition of growth at 10 µM (T47D): < 1%
inhibition of growth at 10 µM (HOP-62): < 1%
inhibition of growth at 10 µM (SK-MEL-2): < 1%
inhibition of growth at 10 µM (SF-539): < 1%
inhibition of growth at 10 µM (HT-29): < 1%
inhibition of growth at 10 µM (LOX IMVI): < 1%
inhibition of growth at 10 µM (A549): < 1%
inhibition of growth at 10 µM (786-0): < 1%
inhibition of growth at 10 µM (SR): 58.5%
inhibition of growth at 10 µM (OVCAR-4): < 1%
inhibition of growth at 10 µM (CCRF-CEM): 26.1%
inhibition of growth at 10 µM (NCI-H522): < 1%
inhibition of growth at 10 µM (ACHN): < 1%
inhibition of growth at 10 µM (SN12C): < 1%
inhibition of growth at 10 µM (RPMI-8226): < 1%
inhibition of growth at 10 µM (SK-OV-3): < 1%
inhibition of growth at 10 µM (MDA-MB-468): < 1%
inhibition of growth at 10 µM (UACC-62): 25.6%
inhibition of growth at 10 µM (SK-MEL-28): < 1%
inhibition of growth at 10 µM (SK-MEL-5): < 1%
inhibition of growth at 10 µM (HCT-15): < 1%
inhibition of growth at 10 µM (MOLT-4): 27.6%
inhibition of growth at 10 µM (SNB-75): 26.8%
inhibition of growth at 10 µM (SW-620): < 1%
inhibition of growth at 10 µM (SNB-19): < 1%
inhibition of growth at 10 µM (COLO 205): < 1%
inhibition of growth at 10 µM (Malme-3M): < 1%
inhibition of growth at 10 µM (RXF 393): < 1%
inhibition of growth at 10 µM (KM12): < 1%
inhibition of growth at 10 µM (OVCAR-3): < 1%
inhibition of growth at 10 µM (HOP-92): < 1%
inhibition of growth at 10 µM (NCI/ADR-RES): < 1%
inhibition of growth at 10 µM (NCI-H226): < 1%
inhibition of growth at 10 µM (K562): 44.5%
